# Published values pooled from the literature.
# Compare with care: the assays were run in different laboratories. pEC50: −log10 of the molar value.
# Observed: cell growth or viability
Compound,cell line,assay,conditions,endpoint,result
CCCCCCCCCCCCCCCCCCOCC(COP(=O)([O-])OCC[N+](C)(C)C)OC (stereo not drawn),HOP-62,SRB,10 µM,inhibition,56%
O=C(Nc1ccc(Cl)cc1)C1CCCN(C(=O)c2cc(C(F)(F)F)cc(C(F)(F)F)c2)C1 (racemic),OCI-Ly1,ATP luminescence,"0.1 µM, 5 days",viability,191%
O=C(NCCN1CCCC1)c1ccc(-c2nc3ccc4[nH]ncc4c3c3c2CCCC3)c(F)c1,K562,resazurin,72 h,GI50,1.7 µM
O=C(Nc1cccc(Br)c1)c1cccc(S(=O)(=O)N2CCCCCC2)c1,OCI-Ly1,ATP luminescence,"1 µM, 5 days",viability,153%
NCCNC(=O)c1ccc(-c2nc3ccc4[nH]ncc4c3c3c2CCCC3)cc1,K562,resazurin,72 h,GI50,6.1 µM
CC(=O)OC[C@H]1O[C@@H](n2cnc(N)nc2=O)[C@H](OC(C)=O)[C@@H]1OC(C)=O,OCI-Ly1,ATP luminescence,"0.5 µM, 5 days",viability,169%
CN(C)CCNC(=O)c1ccc(-c2nc3ccc4[nH]ncc4c3c3c2COCC3)cc1,K562,resazurin,72 h,GI50,3.5 µM
CCCCCCCCCCCCCCCCCCOc1cccc(CC(=O)OCC[N+](C)(C)C)c1,HOP-62,SRB,10 µM,inhibition,3.94%
COC(=O)CNC(=O)C(=O)OC,OCI-Ly1,ATP luminescence,"0.1 µM, 5 days",viability,198%
CCCCCCCCCCCCCCCCCCOc1ccccc1CC(=O)OCC[N+]1(C)CCOCC1,HOP-92,SRB,10 µM,inhibition,55.8%
O=C(Nc1ccc(-c2ccccc2)cc1)[C@H]1O[C@H](O[C@@H]2[C@@H](OCc3ccc4ccccc4c3)[C@H](O[C@H]3O[C@H](CNS(=O)(=O)O)[C@@H](OCc4ccc5ccccc5c4)C[C@H]3NS(=O)(=O)O)[C@@H](NS(=O)(=O)O)C[C@H]2NS(=O)(=O)O)[C@H](OCc2ccc3ccccc3c2)[C@@H](NS(=O)(=O)O)[C@@H]1OCc1ccc2ccccc2c1,4T1,CCK-8,48 h,pEC50,4.90
CCCCCCCCCCCCCCCCCCOc1ccccc1CC(=O)OCC[N+](CC)(CC)CC,HOP-92,SRB,10 µM,inhibition,93.2%
CN(C)CCNC(=O)c1ccc(-c2nc3ccc4[nH]ncc4c3c3c2CCCCC3)c(F)c1,K562,resazurin,72 h,GI50,1.4 µM
O=C(NO)c1ccc(CC(=O)N(CCO)c2ccccc2)cc1,OCI-Ly1,ATP luminescence,"0.1 µM, 5 days",viability,94.6%
CCCCCCCCCCCCCCCCCCOc1cccc(CC(=O)OCC[N+]2(C)CCCC2)c1,HOP-62,SRB,10 µM,inhibition,9.94%
